The subject of series [1] is Mast/stem cell growth factor receptor Kit (Homo sapiens), P10721 [L576P]. The series can be described thus: Inhibition of TEL fused c-KIT L576P mutant (unknown origin) transfected in mouse BAF3 cells assessed as growth inhibition after 72 hrs by CCK8 assay. In kind it is cell-based. The method in brief: (§1)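 Tel-c-KIT-transformed BaF3 lines (IL-3 independent) kept in RPMI 1640 with 10% FBS, 2% L-glutamine and pen/strep. Cells at 1.5 to 5 × 10^4 cells/mL mixed with graded compound and incubated 72 h at 37 °C, 5% CO2. Viability by CCK-8 absorbance at 450 nm, normalized to DMSO. GI50 from dose–response fit.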

For series [2], the target named is Macrophage colony-stimulating factor 1 receptor (Homo sapiens, UniProt P07333). Description: Binding affinity to wild-type human partial length CSF1R (I564 to S939 residues) expressed in bacterial expression system assessed as enzyme remaining activity at 1 uM by Kinomescan assay relative to control. The method in brief: (§2)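 KINOMEscan competition binding panel of 468 kinases and mutants, compound at 1 μM; binding reported as percent of control.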
Macrophage colony-stimulating factor 1 receptor, sequence (P07333 whole entry, the tested form may be a part): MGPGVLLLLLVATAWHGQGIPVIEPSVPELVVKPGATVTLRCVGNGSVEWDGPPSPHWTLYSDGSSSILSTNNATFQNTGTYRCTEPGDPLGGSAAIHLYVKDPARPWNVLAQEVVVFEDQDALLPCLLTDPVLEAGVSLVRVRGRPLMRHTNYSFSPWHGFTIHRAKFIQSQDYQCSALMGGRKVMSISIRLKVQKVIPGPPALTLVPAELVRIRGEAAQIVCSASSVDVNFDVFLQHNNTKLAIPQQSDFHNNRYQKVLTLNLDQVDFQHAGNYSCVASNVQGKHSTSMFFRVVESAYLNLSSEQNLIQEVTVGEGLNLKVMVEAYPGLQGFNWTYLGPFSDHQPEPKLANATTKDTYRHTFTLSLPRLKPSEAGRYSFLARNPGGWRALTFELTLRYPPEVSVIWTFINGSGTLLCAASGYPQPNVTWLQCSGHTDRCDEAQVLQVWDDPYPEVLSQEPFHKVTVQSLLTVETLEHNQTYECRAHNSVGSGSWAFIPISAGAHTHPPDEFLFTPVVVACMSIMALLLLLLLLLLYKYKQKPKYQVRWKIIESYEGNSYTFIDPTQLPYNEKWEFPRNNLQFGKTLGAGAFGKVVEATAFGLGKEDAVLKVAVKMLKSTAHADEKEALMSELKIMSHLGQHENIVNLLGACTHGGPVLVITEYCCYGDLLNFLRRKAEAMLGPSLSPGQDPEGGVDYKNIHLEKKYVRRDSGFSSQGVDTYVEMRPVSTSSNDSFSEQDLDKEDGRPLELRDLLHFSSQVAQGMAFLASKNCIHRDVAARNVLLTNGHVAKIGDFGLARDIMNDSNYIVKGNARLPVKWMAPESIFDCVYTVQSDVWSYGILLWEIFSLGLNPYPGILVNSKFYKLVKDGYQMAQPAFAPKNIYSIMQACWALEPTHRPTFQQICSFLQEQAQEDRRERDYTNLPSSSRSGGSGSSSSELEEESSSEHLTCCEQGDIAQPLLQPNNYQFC

Another series has as its system GISTT1. The series can be described thus: Induction of cell cycle arrest in human GISTT1 cells harboring 560 to 578 deletion/T670I double mutant after 24 hrs. In kind it is functional, cell-based.
Series [3] concerns the target Mast/stem cell growth factor receptor Kit (Homo sapiens, UniProt P10721). The series can be described thus: Inhibition of TEL fused wild type c-KIT (unknown origin) transfected in mouse BaF3 cells assessed as reduction in phosphorylation at Y823 residue after 2 hrs by Western blot analysis. The format is cell-based.
Series [4] is described as follows: Tmax in Sprague-Dawley rat at 1 mg/kg, iv measured after 2 to 720 mins by LC-tandem mass spectrometry analysis. The note with it: in vivo. In kind it is ADME, organism-based. The method in brief:
(§3)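 Male Sprague–Dawley rats (190-210 g), fasted 12 h, given 1 mg/kg i.v. or 10 mg/kg p.o. in DMSO/5% glucose water (1:9). Blood sampled at 2–720 min (i.v.) or 5–720 min (p.o.). Plasma proteins precipitated with methanol using caffeine internal standard, then LC-MS/MS. Noncompartmental analysis; F = AUC0-∞ ratio corrected for dose; triplicate ±SD.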

Series [5] has as its system Mast/stem cell growth factor receptor Kit (Homo sapiens), P10721 [UNDEFINED MUTATION]. The series can be described thus: Inhibition of c-KIT 560 to 578 deletion/T670I double mutant in human GISTT1 cells assessed as reduction in STAT3 phosphorylation after 1 hr by Western blot analysis. The format is cell-based. The method in brief: (§4)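 Serial compound dilutions applied for 1 h to GIST-T1, GIST-T1-T670I (CRISPR/Cas9 T670I knock-in, clone confirmed by Sanger sequencing) or GIST-5R cells in DMEM with 10% FBS. Cells then lysed and phospho-proteins detected by standard Western blotting.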

Series [6] is described as follows: Half-life in mouse at 10 mg/kg, po measured after 5 to 720 mins by LC-tandem mass spectrometry analysis. The format is ADME, organism-based. The note with it: in vivo. The method in brief:
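Mice dosed 1 mg/kg i.v. or 10 mg/kg p.o.; plasma drug levels by LC-MS/MS, parameters by noncompartmental analysis; values not from triplicate testing.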

The target of series [7] is Mast/stem cell growth factor receptor Kit (Homo sapiens, UniProt P10721, T670I). The series can be described thus: Inhibition of TEL fused wild type c-KIT T670I mutant (unknown origin) transfected in mouse BaF3 cells assessed as reduction in phosphorylation at Y823 residue after 2 hrs by Western blot analysis. In kind it is cell-based.
Mast/stem cell growth factor receptor Kit (Homo sapiens, UniProt P10721, T670I), sequence (P10721 26-976 T670I limits assumed): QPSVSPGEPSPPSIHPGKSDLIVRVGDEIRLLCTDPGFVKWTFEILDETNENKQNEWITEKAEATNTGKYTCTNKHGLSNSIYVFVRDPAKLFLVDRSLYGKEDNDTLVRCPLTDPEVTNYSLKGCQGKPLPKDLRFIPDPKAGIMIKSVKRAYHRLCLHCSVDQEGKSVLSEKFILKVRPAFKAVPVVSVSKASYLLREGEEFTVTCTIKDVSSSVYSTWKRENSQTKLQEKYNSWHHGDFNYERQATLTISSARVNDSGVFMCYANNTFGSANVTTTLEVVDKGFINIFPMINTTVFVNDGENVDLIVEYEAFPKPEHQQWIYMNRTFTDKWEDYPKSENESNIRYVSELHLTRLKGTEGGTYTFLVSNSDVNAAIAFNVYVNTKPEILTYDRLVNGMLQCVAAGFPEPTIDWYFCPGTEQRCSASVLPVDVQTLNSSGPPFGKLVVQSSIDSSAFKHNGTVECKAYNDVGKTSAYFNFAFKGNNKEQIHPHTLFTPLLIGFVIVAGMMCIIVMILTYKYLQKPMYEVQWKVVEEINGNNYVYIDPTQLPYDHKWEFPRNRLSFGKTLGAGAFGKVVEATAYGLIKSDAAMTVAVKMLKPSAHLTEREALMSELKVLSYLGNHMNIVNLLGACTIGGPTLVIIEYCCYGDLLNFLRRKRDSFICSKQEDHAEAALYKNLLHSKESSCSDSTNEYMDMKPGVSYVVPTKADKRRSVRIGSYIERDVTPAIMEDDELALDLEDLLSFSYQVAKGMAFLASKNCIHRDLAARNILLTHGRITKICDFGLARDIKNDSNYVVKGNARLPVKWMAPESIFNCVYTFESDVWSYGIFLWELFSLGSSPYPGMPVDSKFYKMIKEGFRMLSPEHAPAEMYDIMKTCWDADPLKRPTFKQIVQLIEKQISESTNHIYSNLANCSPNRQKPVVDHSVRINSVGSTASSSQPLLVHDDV
Series [8] in a line: Antiproliferative activity against human GIST5R cells harboring c-KIT 560 to 578 deletion/T670I double mutant incubated for 72 hrs by CCK8 assay. In kind it is functional. Put shortly:
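Adherent GIST cells seeded at 1.5-5 × 10^4 cells/mL and left overnight at 37 °C, 5% CO2. Medium then replaced with medium holding serial compound dilutions; 72 h incubation. Viability by CCK-8, absorbance at 450 nm, normalized to DMSO control; GI50 from dose-response fit.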

Series [9] can be described thus: Drug level in plasma of nude mouse xenograted with human GIST5R cells at 100 mg/kg, po administered as single dose and measured at 30 mins. The note with it: in vivo, 0.5 h. The format is ADME, organism-based. Put shortly: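 GIST-5R xenograft nu/nu mice given a single 100 mg/kg oral dose; plasma drug concentration followed over a time course alongside tumor p-c-KIT, p-ERK and p-AKT.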

Series [10] concerns Mast/stem cell growth factor receptor Kit (Homo sapiens), P10721 [UNDEFINED MUTATION]. Description: Inhibition of c-KIT 560 to 578 deletion/T670I double mutant in human GISTT1 cells assessed as reduction in AKT phosphorylation at S473 residue at 0.1 uM to 3 uM after 1 hr by Western blot analysis. The format is cell-based. The method in brief:
as §4

Series [11] is described as follows: Half-life in Sprague-Dawley rat at 1 mg/kg, iv measured after 2 to 720 mins by LC-tandem mass spectrometry analysis. In kind it is ADME, organism-based. The conditions noted are these: in vivo. The method in brief:
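Male Sprague-Dawley rats (190-210 g), fasted 12 h, randomized into two groups: 1 mg/kg i.v. or 10 mg/kg p.o., both formulated in 10% DMSO/90% of 5% glucose water. Blood sampled at 2-720 min (i.v.) or 5-720 min (p.o.). Plasma protein-precipitated with methanol, caffeine internal standard, LC-MS/MS. Noncompartmental analysis; triplicate, ±SD.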

Series [12] is described as follows: Tmax in mouse at 10 mg/kg, po measured after 5 to 720 mins by LC-tandem mass spectrometry analysis. The conditions noted are these: in vivo. In kind it is ADME, organism-based.
In series [13] the target is Serine/threonine-protein kinase 25 (Homo sapiens, UniProt O00506). Description: Binding affinity to wild-type human partial length STK25 (V14 to H295 residues) expressed in bacterial expression system assessed as enzyme remaining activity at 1 uM by Kinomescan assay relative to control. The method in brief:
as §2

Series [14] in a line: MRT (0 to infinity) in Sprague-Dawley rat at 1 mg/kg, iv measured after 2 to 720 mins by LC-tandem mass spectrometry analysis. The format is ADME, organism-based. The note with it: in vivo. The method in brief:
as §3

Series [15] relates to Mast/stem cell growth factor receptor Kit (Homo sapiens), P10721 [V654A]. The series can be described thus: Inhibition of TEL fused c-KIT V654A mutant (unknown origin) transfected in mouse BAF3 cells assessed as growth inhibition after 72 hrs by CCK8 assay. In kind it is cell-based. The method in brief:
as §1

For another series, the system named is Mus musculus. Description: Inhibition of c-KIT phosphorylation at Y719 residue in tumor of human GIST5R cells xenografted in nude mouse at 100 mg/kg, po administered as single dose and measured after 2 hrs. In kind it is functional, organism-based. Put shortly:
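Female nu/nu mice bearing subcutaneous GIST-5R xenografts (cells in Matrigel, right flank) given one oral gavage dose of 100 mg/kg in HKI suspension (0.5% methocellulose/0.4% Tween80 in ddH2O). Tumors collected over a 2 h time course; p-c-KIT, p-ERK and p-AKT assessed by Western blot; plasma drug levels monitored in parallel.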

Series [16] deals with Mast/stem cell growth factor receptor Kit (Homo sapiens), P10721 [UNDEFINED MUTATION]. Description: Inhibition of c-KIT 560 to 578 deletion/T670I double mutant in human GISTT1 cells assessed as reduction in c-KIT autophosphorylation at Y703 residue at 0.1 uM to 3 uM after 1 hr by Western blot analysis. In kind it is cell-based. Put shortly:
as §4

Series [17] can be described thus: Antiproliferative activity in mouse BAF3 cells after 72 hrs by CCK8 assay. In kind it is cell-based. Put shortly: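 IL-3-independent BaF3 cells carrying tel-c-KIT constructs, grown in RPMI 1640 with 10% FBS. Cells at 1.5-5 × 10^4 cells/mL mixed directly with serial compound dilutions, 72 h at 37 °C, 5% CO2. CCK-8 read-out at 450 nm, normalized to DMSO; GI50 by curve fitting.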

SMILES strings stand for the structures. Calls of active or inactive are those of the source. The calls are words filed in the database; no cut-off is given here. Some results are limits rather than exact numbers.

Mast/stem cell growth factor receptor Kit (Homo sapiens), P10721 [UNDEFINED MUTATION], sequence (P10721 whole entry, looked up, stated change not applied): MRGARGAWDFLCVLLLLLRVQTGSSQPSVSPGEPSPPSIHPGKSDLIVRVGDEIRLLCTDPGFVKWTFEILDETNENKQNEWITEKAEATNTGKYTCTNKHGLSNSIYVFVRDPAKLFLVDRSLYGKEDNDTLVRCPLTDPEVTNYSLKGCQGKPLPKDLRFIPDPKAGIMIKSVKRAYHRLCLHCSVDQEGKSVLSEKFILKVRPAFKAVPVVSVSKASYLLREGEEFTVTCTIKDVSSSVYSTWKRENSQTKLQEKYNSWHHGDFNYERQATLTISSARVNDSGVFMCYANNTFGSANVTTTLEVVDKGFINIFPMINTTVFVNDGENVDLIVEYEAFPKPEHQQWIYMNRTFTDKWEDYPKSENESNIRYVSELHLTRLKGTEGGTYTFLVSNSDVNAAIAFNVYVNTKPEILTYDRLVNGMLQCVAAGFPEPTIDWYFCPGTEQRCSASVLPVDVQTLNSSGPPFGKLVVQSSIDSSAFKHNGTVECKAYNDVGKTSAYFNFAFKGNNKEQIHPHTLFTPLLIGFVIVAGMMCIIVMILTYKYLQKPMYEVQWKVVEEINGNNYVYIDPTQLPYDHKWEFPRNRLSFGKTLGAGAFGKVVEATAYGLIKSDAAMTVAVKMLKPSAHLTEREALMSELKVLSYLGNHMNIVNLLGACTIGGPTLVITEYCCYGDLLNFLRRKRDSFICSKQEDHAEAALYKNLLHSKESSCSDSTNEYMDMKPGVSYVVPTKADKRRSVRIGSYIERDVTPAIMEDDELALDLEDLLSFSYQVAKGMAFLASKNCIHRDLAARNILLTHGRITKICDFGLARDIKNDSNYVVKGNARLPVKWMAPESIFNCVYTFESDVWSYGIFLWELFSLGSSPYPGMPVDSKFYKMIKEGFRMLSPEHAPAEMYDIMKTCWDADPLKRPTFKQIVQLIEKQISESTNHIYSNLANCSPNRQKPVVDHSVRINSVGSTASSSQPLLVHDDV
Serine/threonine-protein kinase 25, sequence (O00506 whole entry, looked up, the tested form may be a part): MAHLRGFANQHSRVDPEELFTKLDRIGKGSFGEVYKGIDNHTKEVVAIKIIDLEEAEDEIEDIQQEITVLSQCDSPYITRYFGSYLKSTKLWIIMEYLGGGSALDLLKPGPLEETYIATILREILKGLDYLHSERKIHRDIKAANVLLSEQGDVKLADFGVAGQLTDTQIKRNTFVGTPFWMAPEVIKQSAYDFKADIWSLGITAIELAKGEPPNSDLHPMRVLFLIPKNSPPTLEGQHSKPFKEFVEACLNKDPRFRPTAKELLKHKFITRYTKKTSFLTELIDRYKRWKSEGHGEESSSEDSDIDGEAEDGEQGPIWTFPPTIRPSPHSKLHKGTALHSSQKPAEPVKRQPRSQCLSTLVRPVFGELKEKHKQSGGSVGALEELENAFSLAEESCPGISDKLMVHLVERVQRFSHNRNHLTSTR
Mast/stem cell growth factor receptor Kit (Homo sapiens), P10721 [L576P], sequence (P10721 whole entry L576P, the tested form may be a part): as the sequence (P10721 whole entry, looked up, stated change not applied) above, with L576P counted along it
Mast/stem cell growth factor receptor Kit (Homo sapiens, UniProt P10721), sequence (P10721 whole entry, the tested form may be a part): as the sequence (P10721 whole entry, looked up, stated change not applied) above
Mast/stem cell growth factor receptor Kit (Homo sapiens), P10721 [V654A], sequence (P10721 whole entry V654A, the tested form may be a part): as the sequence (P10721 whole entry, looked up, stated change not applied) above, with V654A counted along it

`O=C(CC(=O)Nc1ccc2c(/C=C/c3ccccn3)n[nH]c2c1)Nc1cccc(F)c1`: the values for the concentration for 50% growth inhibition (GI50) in series [1], in series [8] and in series [15] were 157 nM, 475 nM and 525 nM, respectively. The Activity in series [2] was 0%; with GISTT1, “Dose-dependent effect”; in series [13], 0%. The EC50 in [3] is more than 1000 nM; in series [7], 34 nM. Also, the Tmax in series [4] was 1.02 min; in series [12] it was 0.5 h. Also, the inhibition entry in series [5] was “Dose-dependent effect”. In addition, the half-life in series [6] is 1.6 h; in series [11] it was 10.4 h. The Drug uptake result in series [9] is recorded as “Active”. The inhibition result in series [10] and in [16] was “Active” each time. In addition, in series [14], the mean residence time MRT inf stood at 6.4 h. For the same compound, the inhibition result in the series with Mus musculus was “inactive”. Besides, it took 3970 nM to inhibit growth in series [17] by half (GI50 at 72 h).

(Values after ChEMBL document CHEMBL4304743, “Discovery of ( E)- N1-(3-Fluorophenyl)- N3-(3-(2-(pyridin-2-yl)vinyl)-1 H-indazol-6-yl)malonamide (CHMFL-KIT-033) as a Novel c-KIT T670I Mutant Selective Kinase Inhibitor for Gastrointestinal Stromal Tumors (GISTs)” (J Med Chem, 2019).)
